A short description of data set [1]: folding enthalpy; higher = less favourable; fluorescence melt of hairpins on a sequencing array, two-state fit. The note with it: sodium 0.088 M. A digest of the protocol:
(§1)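 Melting temperature and folding enthalpy were obtained by bootstrapped two-state fitting. Fits used Cy3 fluorescence of library hairpins with annealed Cy3 and quencher oligos on a sequenced MiSeq flow cell, imaged in 50 mM Na-HEPES pH 8.0, 25 mM NaCl in 2.5 °C steps up to 60 °C and normalised to pre-quench Cy3 and control constructs. Four replicates were combined by inverse-variance weighting, and fitted temperatures were raised by 9.35 °C to match UV melts.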

Data set [2] can be described thus: melting temperature; fluorescence melt of hairpins on a sequencing array, two-state fit, raised by 9.35 °C to match UV melts. Particulars: sodium 0.088 M. A digest of the protocol:
as §1

For the sequence GCTCCTGGAAACAGGGGC ((.((((....)))).)), the folding enthalpy in data set [1] is -166 kJ/mol. Moreover, in data set [2], the Tm was 57.4 °C.
The matching figures for GCTCGACGAAAGTCAAGC (((.(((....))).))): -116 kJ/mol and 51.8 °C.
The like results for GCTCGAGAAATCGAGC ((((((....)))))) were, in that order, -156 kJ/mol and 66.5 °C.
For the sequence GCTCGAGGAAACTCGGGC ((.((((....)))).)), the folding enthalpy in data set [1] was -163 kJ/mol. For the same sequence, in data set [2], the Tm was found to be 59.9 °C.
GCTCGATCGAAAGATAGC (((..(((....)))))): in data set [1], the folding enthalpy was -49 kJ/mol. The Tm in data set [2] came out at 28.1 °C.
The matching figures for GCTCGCACGAAAGTGAGC (((..(((....)))))): -88.7 kJ/mol and 49.6 °C.
The like results for GCTCGCCCGAAAGGGAGC (((..(((....)))))) were, in that order, -70.2 kJ/mol and 48.4 °C.
GCTCGCGAAAGCGATAGC ((((((....)))..))): the folding enthalpy in data set [1] is -60.1 kJ/mol. Moreover, in data set [2], the Tm was 50.3 °C.
The like results for GCTCGCGAAAGCGCAGC ((((((....))).))) were, in that order, -82.2 kJ/mol and 54.4 °C.
As for GCTCGCGAAAGCGGAGC ((((((....))).))), the folding enthalpy in data set [1] is -95.7 kJ/mol. Besides, the Tm in data set [2] stood at 67.9 °C.
The like results for GCTCGCGAAAGCGGTAGC ((((((....)))..))) were, in that order, -64.4 kJ/mol and 51 °C.
The like results for GCTCGCGGAAACGCGAAC (.(((((....))))).) were, in that order, -47.1 kJ/mol and 48.9 °C.
The like results for GCTCGGCCGAAAGGCAGC (((..(((....)))))) were, in that order, -36.7 kJ/mol and 55.6 °C.
Take GCTCGGCGAAAGCCAGC (((.(((....)))))): the folding enthalpy in data set [1] is -72.8 kJ/mol. For the same sequence, the Tm in data set [2] is 62.9 °C.
The matching figures for GCTCGGCGAAAGCCATGC ((..(((....)))..)): -44.9 kJ/mol and 49.8 °C.
The matching figures for GCTCGGCGAAAGCCTTGC ((..(((....)))..)): -47.7 kJ/mol and 50.2 °C.
The matching figures for GCTCGGCGAAAGCGGGGC ((.(.((....)).).)): -86 kJ/mol and 61.1 °C.
Consider GCTCGGCGAAAGCGGTGC ((.(.((....)).).)), for which the folding enthalpy in data set [1] is -54.2 kJ/mol. For the same sequence, in data set [2], the Tm stood at 57.6 °C.
The like results for GCTCGGCGAAAGCGTAGC (((..((....))..))) were, in that order, -53.8 kJ/mol and 39.3 °C.
The like results for GCTCGGCGAAAGCTGCGC ((.(.((....)).).)) were, in that order, -72.7 kJ/mol and 56.2 °C.
The matching figures for GCTCGGCGAAAGCTGTGC ((.(.((....)).).)): -64.3 kJ/mol and 60.2 °C.
With GCTCGGGGAAACTCGGGC ((.((.(....).)).)), the folding enthalpy in data set [1] was -109 kJ/mol. The Tm in data set [2] came to 46.6 °C.
For GCTCGGTCGAAAGACAGC (((..(((....)))))), the folding enthalpy in data set [1] was -51.5 kJ/mol. In addition, the Tm in data set [2] was determined as 41.2 °C.
Turning to GCTCGTCGAAAGACAAGC (((.(((....))).))), the folding enthalpy in data set [1] is -103 kJ/mol. Further, the Tm in data set [2] was determined as 49.5 °C.
The matching figures for GCTCTAGAAATAGAGC ((((((....)))))): -143 kJ/mol and 50.9 °C.
The matching figures for GCTCTCGAAAGAGAGAGC ((((((....)))..))): -81.7 kJ/mol and 57.2 °C.
Consider GCTCTCGAAAGAGCAGC ((((((....))).))), for which the folding enthalpy in data set [1] is -64.4 kJ/mol. Besides, the Tm in data set [2] amounted to 48.2 °C.
The matching figures for GCTCTCGAAAGAGCGAGC ((((((....)))..))): -63.3 kJ/mol and 49.3 °C.
The like results for GCTCTCGAAAGAGGAGC ((((((....))).))) were, in that order, -122 kJ/mol and 50.6 °C.
The matching figures for GCTCTCGAAAGAGGCAGC ((((((....)))..))): -64.7 kJ/mol and 42.3 °C.
Take GCTCTCGGAAACGAAAGC (((.(((....))).))): the folding enthalpy in data set [1] is -119 kJ/mol. Also, in data set [2], the Tm stood at 39.4 °C.
The like results for GCTCTGACGAAAGTCAGC (((..(((....)))))) were, in that order, -31.3 kJ/mol and 31.3 °C.
The matching figures for GCTCTGCGAAAGCATGGC ((..(((....)))..)): -81.8 kJ/mol and 40.1 °C.
Take GCTCTGCGAAAGCGGCGC ((.(.((....)).).)): the folding enthalpy in data set [1] was -72.1 kJ/mol. The Tm in data set [2] was found to be 50.5 °C.
The matching figures for GCTCTGCGAAAGCTGCGC ((.(.((....)).).)): -76.9 kJ/mol and 44.2 °C.
With GCTCTGCGAAAGCTGGGC ((.(.((....)).).)), the folding enthalpy in data set [1] is -89.7 kJ/mol. The Tm in data set [2] was found to be 54.3 °C.
For the sequence GCTCTGGAAACAGAGC ((((((....)))))), the folding enthalpy in data set [1] is -156 kJ/mol. Further, the Tm in data set [2] turned out to be 62.2 °C.

Source of the values: the array DNA melting data of Ke et al. (doi:10.1101/2024.01.08.574731).
